# Experimental data reported in ChEMBL document CHEMBL1124957, “6-Benzoxazinylpyridazin-3-ones: potent, long-acting positive inotrope and peripheral vasodilator agents” (J Med Chem, 1990).
# System: Canis familiaris
# Assay: Heart rate in dog following 1.875 mg/kg i.v. administration.
# Assay type: functional, Canis lupus familiaris
# Conditions: route intravenous
# Procedure, shortened: (§1)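 Anesthetized adult mongrel dogs (sodium pentobarbital 45 mg/kg ip), artificially respired; MAP from cannulated femoral artery, infusion into femoral vein. Dopamine standard (10–15 μg/kg/min, 3 min) checked inotropic responsiveness. Compounds dissolved in DMF, diluted to 10% final in saline; stepwise 3–4 increasing doses, each infused over 5 min after prior peak. CF, MAP, HR expressed as % change from predrug control vs cumulative dose.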
row,SMILES,Activity
1,O=C1CCC(c2ccc3c(c2)NC(=O)CO3)=NN1,9
2,C=CCN1N=C(c2ccc3c(c2)N(S(C)(=O)=O)CCO3)CCC1=O,10

# System: Canis familiaris
# Assay: Myocardial contractile force (CF) in dog after intravenous dose of 1.875 mg/kg
# Assay type: functional, Canis lupus familiaris, Myocardium
# Conditions: not given
# Procedure, shortened: as §1
row,SMILES,Activity
1,C=CCN1N=C(c2ccc3c(c2)N(S(C)(=O)=O)CCO3)CCC1=O,37

# System: Canis familiaris
# Assay: Mean arterial blood pressure (MAP) in dog after intravenous dose of 0.188 mg/kg
# Assay type: functional, Canis lupus familiaris
# Conditions: not given
# Procedure, shortened: as §1
row,SMILES,Activity
1,O=C1CCC(c2ccc(-n3ccnc3)cc2)=NN1 [IMAZODAN],-4

# System: Canis familiaris
# Assay: Effective dose required to increase the myocardial contractile force (CF) 50% above base line when administered intravenously.
# Assay type: functional
# Conditions: Canis lupus familiaris, Myocardium, iv
# Procedure, shortened: (§2)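 Dopamine standard (10–15 μg/kg/min, 3 min) checked inotropic responsiveness. Compounds dissolved in DMF, diluted to 10% final in saline; stepwise 3–4 increasing doses, each infused over 5 min after prior peak. CF, MAP, HR expressed as % change from predrug control vs cumulative dose.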
row,SMILES,ED50 [mg/kg]
1,CC1CC(=O)NN=C1c1ccc2c(c1)NCCO2 (configuration not stated),0.056
2,CC1CC(=O)NN=C1c1ccc2c(c1)OC(C)C(=O)N2 (configuration not stated),0.0054
3,CC1CC(=O)NN=C1c1ccc2c(c1)NC(=O)C(C)O2 (configuration not stated),0.07
4,CC1CC(=O)NN=C1c1ccc2c(c1)N(S(C)(=O)=O)CCO2 (configuration not stated),0.148
5,CC1CC(=O)NN=C1c1ccc2c(c1)OC(C)(C)C(=O)N2 (configuration not stated),0.0162
6,CC1CC(=O)NN=C1c1ccc2c(c1)OC(C)(C)C(=O)N2C (configuration not stated),0.0217
7,Cc1cc(C2=NNC(=O)CC2)c2c(c1)N(C)C(=O)CO2,0.258
8,CC(=O)N1CCOc2ccc(C3=NNC(=O)CC3C)cc21 (configuration not stated),0.056
9,CC1CC(=O)NN=C1c1ccc2c(c1)NC(=O)CO2 (configuration not stated),0.077
10,Cc1cc2c(cc1C1=NNC(=O)CC1C)NC(=O)CO2 (configuration not stated),0.137
11,CN1C(=O)COc2ccc(C3=NNC(=O)CC3)cc21,0.279
12,O=C1CCC(c2ccc3c(c2)NC(=O)CO3)=NN1,0.7
13,C=CCN1N=C(c2ccc3c(c2)N(S(C)(=O)=O)CCO3)CCC1=O,> 1.88
14,CC1CC(=O)NN=C1c1ccc2c(c1)N(C)C(=O)C(C)O2 (configuration not stated),0.068
15,O=C1CCC(c2ccc(-n3ccnc3)cc2)=NN1 [IMAZODAN],0.0822
16,CC1(C)C(=O)Nc2ccc(C3=NNC(=O)CC3)cc21 [INDOLIDAN],0.0084

# System: Canis familiaris
# Assay: Mean arterial blood pressure in dog following 1.875 mg/kg i.v. administration.
# Assay type: functional, Canis lupus familiaris
# Conditions: route intravenous
# Procedure, shortened: as §1
row,SMILES,Activity
1,C=CCN1N=C(c2ccc3c(c2)N(S(C)(=O)=O)CCO3)CCC1=O,4

# System: Canis familiaris
# Assay: Heart rate (HR) in dog after intravenous dose of 0.188 mg/kg
# Assay type: functional, Canis lupus familiaris
# Conditions: not given
# Procedure, shortened: as §1
row,SMILES,Activity
1,O=C1CCC(c2ccc(-n3ccnc3)cc2)=NN1 [IMAZODAN],8

# System: Canis familiaris
# Assay: Myocardial contractile force (CF) in dog after intravenous dose of 0.188 mg/kg
# Assay type: functional, Canis lupus familiaris, Myocardium
# Conditions: not given
# Procedure, shortened: as §1
row,SMILES,Activity
1,O=C1CCC(c2ccc(-n3ccnc3)cc2)=NN1 [IMAZODAN],77

# System: Canis familiaris
# Assay: Myocardial contractile force (CF) in dog after intravenous dose of 0.075 mg/kg
# Assay type: functional, Canis lupus familiaris, Myocardium
# Conditions: not given
# Procedure, shortened: as §2
row,SMILES,Activity
1,CC1CC(=O)NN=C1c1ccc2c(c1)OC(C)C(=O)N2 (configuration not stated),154
2,CC1CC(=O)NN=C1c1ccc2c(c1)OC(C)(C)C(=O)N2 (configuration not stated),82
3,CC1CC(=O)NN=C1c1ccc2c(c1)OC(C)(C)C(=O)N2C (configuration not stated),85
4,CC1(C)C(=O)Nc2ccc(C3=NNC(=O)CC3)cc21 [INDOLIDAN],110

# Species on record: Canis familiaris
# Assay: Inotropic and enzyme inhibition effect on heart rate (HR)
# Assay type: functional, Canis lupus familiaris
# Conditions: not given
row,SMILES,Activity
1,Cc1cc(C2=NNC(=O)CC2)c2c(c1)N(C)C(=O)CO2,9

# System: Canis familiaris
# Assay: Myocardial contractile force (CF) in dog after intravenous dose of 0.470 mg/kg
# Assay type: functional, Canis lupus familiaris, Myocardium
# Conditions: dose 0.47 mg/kg
# Procedure, shortened: as §1
row,SMILES,Activity
1,CC1CC(=O)NN=C1c1ccc2c(c1)NCCO2 (configuration not stated),149
2,CC1CC(=O)NN=C1c1ccc2c(c1)NC(=O)C(C)O2 (configuration not stated),157
3,CC1CC(=O)NN=C1c1ccc2c(c1)N(S(C)(=O)=O)CCO2 (configuration not stated),99
4,Cc1cc(C2=NNC(=O)CC2)c2c(c1)N(C)C(=O)CO2,73
5,CC(=O)N1CCOc2ccc(C3=NNC(=O)CC3C)cc21 (configuration not stated),135

# System: Canis familiaris
# Assay: Heart rate (HR) in dog after intravenous dose of 0.010 mg/kg
# Assay type: functional, Canis lupus familiaris
# Conditions: dose 0.075 mg/kg, in the assay text read “0.075 mg/kg” for “0.010 mg/kg”
# Procedure, shortened: as §1
row,SMILES,Activity
1,CC1(C)C(=O)Nc2ccc(C3=NNC(=O)CC3)cc21 [INDOLIDAN],32

# System: Canis familiaris
# Assay: Heart rate (HR) in dog after intravenous dose of 0.075 mg/kg
# Assay type: functional, Canis lupus familiaris
# Conditions: not given
# Procedure, shortened: as §2
row,SMILES,Activity
1,CC1CC(=O)NN=C1c1ccc2c(c1)OC(C)C(=O)N2 (configuration not stated),23
2,CC1CC(=O)NN=C1c1ccc2c(c1)OC(C)(C)C(=O)N2 (configuration not stated),16
3,CC1CC(=O)NN=C1c1ccc2c(c1)OC(C)(C)C(=O)N2C (configuration not stated),19

# Target: phosphodiesterase fraction III (Canis familiaris)
# Assay: Inhibition of cardiac phosphodiesterase-3 isolated from canine heart.
# Conditions: not given
row,IC50 [µM],SMILES
1,6,CC1CC(=O)NN=C1c1ccc2c(c1)NCCO2 (configuration not stated)
2,6,CC1CC(=O)NN=C1c1ccc2c(c1)OC(C)(C)C(=O)N2C (configuration not stated)
3,30,CC(=O)N1CCOc2ccc(C3=NNC(=O)CC3C)cc21 (configuration not stated)
4,2,CC1CC(=O)NN=C1c1ccc2c(c1)NC(=O)CO2 (configuration not stated)
5,630,O=C1CCC(c2ccc3c(c2)NC(=O)CO3)=NN1
6,7,CC1(C)C(=O)Nc2ccc(C3=NNC(=O)CC3)cc21 [INDOLIDAN]

# Further lines, the compound ahead of its results:
row,SMILES,IC50 [µM]
1,CC1CC(=O)NN=C1c1ccc2c(c1)OC(C)C(=O)N2 (configuration not stated),4
2,CC1CC(=O)NN=C1c1ccc2c(c1)NC(=O)C(C)O2 (configuration not stated),5
3,CC1CC(=O)NN=C1c1ccc2c(c1)N(S(C)(=O)=O)CCO2 (configuration not stated),4
4,CC1CC(=O)NN=C1c1ccc2c(c1)OC(C)(C)C(=O)N2 (configuration not stated),4
5,Cc1cc(C2=NNC(=O)CC2)c2c(c1)N(C)C(=O)CO2,26
6,Cc1cc2c(cc1C1=NNC(=O)CC1C)NC(=O)CO2 (configuration not stated),20
7,CN1C(=O)COc2ccc(C3=NNC(=O)CC3)cc21,18
8,CC1CC(=O)NN=C1c1ccc2c(c1)N(C)C(=O)C(C)O2 (configuration not stated),6

# System: Canis familiaris
# Assay: Mean arterial blood pressure (MAP) in dog after intravenous dose of 0.075 mg/kg
# Assay type: functional, Canis lupus familiaris
# Conditions: not given
# Procedure, shortened: as §2
row,SMILES,Activity
1,CC1CC(=O)NN=C1c1ccc2c(c1)OC(C)C(=O)N2 (configuration not stated),-17
2,CC1CC(=O)NN=C1c1ccc2c(c1)OC(C)(C)C(=O)N2 (configuration not stated),-28
3,CC1CC(=O)NN=C1c1ccc2c(c1)OC(C)(C)C(=O)N2C (configuration not stated),-14
4,CC1(C)C(=O)Nc2ccc(C3=NNC(=O)CC3)cc21 [INDOLIDAN],-27

# System: Canis familiaris
# Assay: Heart rate (HR) in dog after intravenous dose of 0.470 mg/kg
# Assay type: functional, Canis lupus familiaris
# Conditions: dose 0.47 mg/kg
# Procedure, shortened: as §1
row,SMILES,Activity
1,CC1CC(=O)NN=C1c1ccc2c(c1)NCCO2 (configuration not stated),44
2,CC1CC(=O)NN=C1c1ccc2c(c1)NC(=O)C(C)O2 (configuration not stated),18
3,CC1CC(=O)NN=C1c1ccc2c(c1)N(S(C)(=O)=O)CCO2 (configuration not stated),17
4,CC(=O)N1CCOc2ccc(C3=NNC(=O)CC3C)cc21 (configuration not stated),35
5,CC1CC(=O)NN=C1c1ccc2c(c1)NC(=O)CO2 (configuration not stated),26
6,Cc1cc2c(cc1C1=NNC(=O)CC1C)NC(=O)CO2 (configuration not stated),20
7,CN1C(=O)COc2ccc(C3=NNC(=O)CC3)cc21,13
8,CC1CC(=O)NN=C1c1ccc2c(c1)N(C)C(=O)C(C)O2 (configuration not stated),36

# System: Canis familiaris
# Assay: Mean arterial blood pressure (MAP) in dog after intravenous dose of 0.470 mg/kg
# Assay type: functional, Canis lupus familiaris
# Set-up: unit: % change from predrug control
# Conditions: dose 0.47 mg/kg
# Procedure, shortened: as §1
row,SMILES,Activity
1,CC1CC(=O)NN=C1c1ccc2c(c1)NCCO2 (configuration not stated),-11
2,CC1CC(=O)NN=C1c1ccc2c(c1)NC(=O)C(C)O2 (configuration not stated),-10
3,CC1CC(=O)NN=C1c1ccc2c(c1)N(S(C)(=O)=O)CCO2 (configuration not stated),-1
4,Cc1cc(C2=NNC(=O)CC2)c2c(c1)N(C)C(=O)CO2,1
5,CC(=O)N1CCOc2ccc(C3=NNC(=O)CC3C)cc21 (configuration not stated),-31
6,CC1CC(=O)NN=C1c1ccc2c(c1)NC(=O)CO2 (configuration not stated),-14
7,Cc1cc2c(cc1C1=NNC(=O)CC1C)NC(=O)CO2 (configuration not stated),-4
8,CN1C(=O)COc2ccc(C3=NNC(=O)CC3)cc21,-4
9,CC1CC(=O)NN=C1c1ccc2c(c1)N(C)C(=O)C(C)O2 (configuration not stated),-15
